The target in assay [1] is Cannabinoid receptor 2 (Mus musculus, UniProt P47936). Nature of the assay: Binding affinity to Cannabinoid receptor 2 from mouse spleen was measured using [3H]CP-55940 as radioligand. Format: tissue-based. The essentials:
(§1)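 Filtration displacement assay: 40 µg membrane protein (rat forebrain synaptosomes for CB1, mouse spleen for CB2) incubated 1 h at 30 °C with 0.76 nM [3H]CP-55,940 and varied test concentrations. Nonspecific binding defined by 100 nM unlabeled CP-55,940. Specific binding normalized 0–100%, IC50 fitted with a four-variable equation (max 100, min 0), mean of ≥3 experiments in duplicate, then converted to Ki.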

In assay [2] the target is Cannabinoid receptor 1 (Rattus norvegicus, UniProt P20272). Nature of the assay: Binding affinity to Cannabinoid receptor 1 from rat forebrain synaptosomal membranes was measured using [3H]CP-55940 as radioligand. The essentials: as §1
Sequence of Cannabinoid receptor 1 (P20272 whole entry): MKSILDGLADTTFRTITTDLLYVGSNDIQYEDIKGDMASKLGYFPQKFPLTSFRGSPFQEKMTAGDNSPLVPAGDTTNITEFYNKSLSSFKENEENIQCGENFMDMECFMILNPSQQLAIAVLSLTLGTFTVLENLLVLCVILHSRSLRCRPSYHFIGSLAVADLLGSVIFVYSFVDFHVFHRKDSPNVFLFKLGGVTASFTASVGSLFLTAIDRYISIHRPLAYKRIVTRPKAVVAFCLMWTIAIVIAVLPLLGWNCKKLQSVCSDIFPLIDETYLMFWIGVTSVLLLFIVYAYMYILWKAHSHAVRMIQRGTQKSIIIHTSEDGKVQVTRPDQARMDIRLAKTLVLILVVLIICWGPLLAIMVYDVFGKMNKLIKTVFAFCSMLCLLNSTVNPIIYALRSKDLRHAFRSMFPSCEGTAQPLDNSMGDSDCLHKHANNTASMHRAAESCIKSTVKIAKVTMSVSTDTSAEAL

Sequence of Cannabinoid receptor 2 (P47936 whole entry): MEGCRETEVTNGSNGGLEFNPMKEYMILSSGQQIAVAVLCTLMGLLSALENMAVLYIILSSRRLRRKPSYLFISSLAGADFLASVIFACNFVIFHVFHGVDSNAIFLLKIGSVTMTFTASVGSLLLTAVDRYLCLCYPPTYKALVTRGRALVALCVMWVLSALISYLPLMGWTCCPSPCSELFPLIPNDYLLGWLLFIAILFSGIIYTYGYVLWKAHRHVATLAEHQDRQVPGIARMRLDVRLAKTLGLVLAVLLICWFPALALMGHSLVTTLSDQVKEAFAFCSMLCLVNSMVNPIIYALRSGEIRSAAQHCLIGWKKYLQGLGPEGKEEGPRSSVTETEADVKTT

Regarding `CCCCCCC(C)(C)c1cc(O)c2c(c1)O[C@@](C)(CCCO)[C@@H]1CC[C@@H](CO)C[C@@H]21`, the Ki in assay [1] came to 3.4 nM; in assay [2] it was 2.2 nM.

Take `CCCCCCC(C)(C)c1cc(O)c2c(c1)O[C@@](C)(CC)[C@@H]1CC[C@@H](CO)C[C@@H]21`: the Ki was determined as 21.5 nM in assay [1] and 11.1 nM in assay [2].

Regarding `CCCCCCC(C)(C)c1cc(O)c2c(c1)O[C@@](C)(CCI)[C@@H]1CC[C@@H](CO)C[C@@H]21`, the figures for the Ki in assay [1] and in assay [2] were 9.7 nM and 40.7 nM, respectively.

Regarding `CCCCCCC(C)(C)c1cc(O)c2c(c1)O[C@@](C)(CCO)[C@@H]1CC[C@@H](CO)C[C@@H]21`, the Ki in assay [1] was found to be 2.3 nM; in assay [2] it was 2.8 nM.

In the case of `CCCCCCC(C)(C)c1cc(O)c2c(c1)OC(C)(C)[C@@H]1CC[C@@H](CO)C[C@@H]21`, the Ki in assay [1] and in assay [2] was 2.3 nM each time.

Take `CCCCCCC(C)(C)c1cc(O)c2c(c1)O[C@@](C)(CCCI)[C@@H]1CC[C@@H](CO)C[C@@H]21`: the Ki was 4.3 nM in assay [1] and 2.2 nM in assay [2].

For `CCCCCCC(C)(C)c1cc(O)c2c(c1)O[C@@](C)(CO)[C@@H]1CC[C@@H](CO)C[C@@H]21`, the Ki was found to be 1.4 nM in assay [1] and 1.9 nM in assay [2].

Take `CCCCCCC(C)(C)c1cc(O)c2c(c1)O[C@@](C)(CCC)[C@@H]1CC[C@@H](CO)C[C@@H]21`: the Ki in assay [1] worked out at 38.9 nM; in assay [2] it was 14.4 nM.

Broadly, the Ki is a dissociation constant, usually derived from enzyme kinetics or from competition with a known ligand.

Values taken from ChEMBL document CHEMBL1131094, “Classical/nonclassical hybrid cannabinoids: southern aliphatic chain-functionalized C-6beta methyl, ethyl, and propyl analogues” (J Med Chem, 1998).
